HUVEC prolif 384 = human endothelial cell proliferation inhibition; 1.1% of 86,000 active; HUVEC proliferation, CellTiter-Glo luminescence, 72 h; active compounds read low; viability, % at 10 µM (by protocol); AID 648;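 active = viability at or below 30%; inactive = viability above 30%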;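 also: 100% = median luminescence of DMSO-only cell control wells on each plate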
Fibroblast inh = blocks proliferation of human lung fibroblasts. 1.1% of 85,000 active. viability, % at 10 µM. LL 47 human lung fibroblast viability, ATP luminescence; active compounds read low;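 active = viability at or below 50% in the single dose screen; inactive = viability above 50%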;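 also: compound exposure lasted 72 h before the ATP readout; 100% = median luminescence of untreated cell-only wells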
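Test system: LL 47 human lung fibroblasts; Quantity: 1,150 cells/well; Buffer or medium: IMEM plus 15% FBS; Dosing: tenfold compound dosing solution, DMSO at 0.1%; Timing: overnight cell rest, 72 h compound treatment at 37 °C; Detection: ATP-based CellTiter-Glo luminescent readout; Read-out basis: viability percentage against median untreated-cell control; Controls: cell-only wells, no compound.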
ERb coact inh = ER-beta (human) coactivator binding inhibition; Q92731; TR-FRET ER-beta LBD / SRC1-Cy5 peptide binding; receptor agonist-loaded with 1 µM estradiol; inhibition, % at 25.6 µM; 1.3% of 86,000 active; AID 633;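 active = compounds whose percent inhibition of the receptor-coactivator binding signal exceeds about 50% in the single-dose screen, limit read from the data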;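 also: 0% = receptor plus peptide wells without compound and 100% = peptide-only wells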
ERa coact pot = ER-alpha (human) coactivator binding potentiation. P03372. TR-FRET ERalpha-LBD/SRC-Cy5 coactivator binding, 2 h; 100 = basal binding, no effect. coactivator binding (% of control), % at 25.6 µM. 1.3% of 86,000 active; in the data active = activity above about 200%;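 also: binding measured in presence of low estradiol as agonist stimulus; 0% = peptide alone without receptor and 100% = receptor with peptide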
ERa SRC1 inh = ER-alpha (human) coactivator binding inhibition; inhibition, % at 25.6 µM; P03372; TR-FRET ER-alpha LBD / SRC-1 peptide, estradiol-bound; AID 629; 1.7% of 86,000 active; in the data active = inhibition above about 50%;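 also: 0% = receptor plus peptide control and 100% = peptide only without receptor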
H69AR inhibit = blocks growth of human H69AR lung tumor cells; 6% of 85,000 active; viability, % at 10 µM; H69AR lung tumor viability, ATP luminescence, 72 h; active compounds read low;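 active = viability at or below 40%; inactive = viability above 40%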;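 also: multidrug resistant small cell line overexpressing MRP-1 efflux transporter; 100% = mean luminescence of untreated control wells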
Active calls of the source: *; x = no result shown; [ ] = remark or other dose. Rows were chosen to be rich in hits. Some 9.2% of all compounds tested hit in one or more screens of this group.

SMILES	HUVEC prolif 384	Fibroblast inh	ERb coact inh	ERa coact pot	ERa SRC1 inh	H69AR inhibit
Clc1cnc(N/N=C/c2cccs2)c(Cl)c1	69	49*	3	94	-3	83
c1ccc(N(c2ccccc2)c2nc(N3CCCC3)nc(-n3ccnc3)n2)cc1	44	63	1	90	7	20*
COc1ccc(/C=N/n2cnc3c([nH]c4ccc(Br)cc43)c2=O)cc1CN1CCOCC1	23*	8.7*	11	146	25	3.7*
CCOC(=O)CSc1nc(N)c2c3c(sc2n1)CCCC3	98	97	0	89	2	89
Clc1ccc2nc(CSc3nnc(-c4c[nH]c5ccccc45)o3)cn2c1	84	114	42	261*[fluorescence artefact?]	31	82
O=[N+]([O-])c1cnccc1Nc1cccc(F)c1	86	93	1	91	-5	86
O=c1c2ccccc2n(Cc2ccc(Cl)cc2)c(=O)n1Cc1ccco1	63	89	-7	123	4	70
CCN(CC)c1nc2ccccc2c(N)c1-c1ccccc1	78	92	-9	55	39	39*
CCCCCC/C(=N\NS(C)(=O)=O)c1ccccc1	95	103	1	81	2	97
Cc1ccc(-c2csc3ncn(CC(=O)N4CCOCC4)c(=O)c23)cc1	102	107	7	100	-3	89
CC1Cc2ccccc2N1C(=O)CSc1nnc2c(n1)[nH]c1ccc(F)cc12 (configuration not stated)	53	100	-6	84	-12	38*
COc1ccc(CCNC(=O)c2cnn3cccnc23)cc1OC	98	100	9	97	11	82
O=C(N/N=C1\CCCc2ccccc21)c1ccccc1[N+](=O)[O-]	97	105	-1	102	-6	86
CCOc1c(Br)cc(C2NS(=O)(=O)N=C3CCCCCN32)cc1OC (configuration not stated)	94	85	-3	118	-5	34*
O=C(Nc1cccc(O)c1)c1cc(S(=O)(=O)N2CCCC2)ccc1Cl	108	102	2	98	8	87
COc1cccc(CN(Cc2cccnc2)S(=O)(=O)c2ccc(-n3cnnn3)c(C)c2)c1	105	96	2	94	5	86
O=C1c2ccccc2-c2onc3ccc(NCCCn4ccnc4)c1c23	59	59	27	89	70*[fluorescence artefact?]	47
Cc1ccc(OCC(=O)Sc2ccc(C)cc2)cc1	69	97	2	67	15	17*
Cc1cccc(Cn2c(=O)n(-c3ccc(CC(=O)NCc4ccco4)cc3)c(=O)c3sccc32)c1	89	87	12	122	29	20*
COCCNC(=O)c1c(N)n(-c2ccccc2)c2nc3ccccc3nc12	77	89	25	79	3	61
CCOC(=O)c1c(C)oc2c1c(C=NCC1CCCO1)c(O)c1ccccc12 (configuration not stated)	88	98	2	99	5	26*
CCN(CC)S(=O)(=O)c1ccc(NC(=O)CC(NC(C)=O)c2ccccc2)cc1 (configuration not stated)	96	99	1	109	0	95
COC(=O)c1c(NC(=O)c2ccco2)sc(C)c1C	84	99	-5	133	-6	87
Cc1ccnc(NC(=O)c2c(O)c3ccccc3n(C)c2=O)c1	131	76	18	345*[fluorescence artefact?]	21	5.7*
Cc1ccccc1NC(=O)CCSc1nnnn1-c1ccccc1	92	93	5	118	2	100
c1cncc(-c2nc(-c3ccco3)cs2)c1	92	98	60*[fluorescence artefact?]	83	5	102
CCNC(=O)COc1ccc(Br)cc1Cl	111	104	3	108	-4	101
Cc1sc2ncnc(NCC(C)(C)N3CCOCC3)c2c1C	38	98	-15	143	1	62
N#CC1=C(N)SC(N)=C(C#N)C1Cc1ccccc1	73	94	-4	82	-9	17*
c1ccc(Cn2c(CSc3nnnn3-c3ccccc3)nc3ccccc32)cc1	73	82	18	73	64*[fluorescence artefact?]	71

Compound activity (PubChem BioAssay)
